Results gathered from unrelated publications.
Protocols differ between the studies behind these lines.
RPS6KA1 C-terminal kinase domain: Ribosomal protein S6 kinase alpha-1, C-terminal kinase domain (RPS6KA1, Homo sapiens, UniProt Q15418)
RPS6KA1: Ribosomal protein S6 kinase alpha-1 (RPS6KA1, Homo sapiens, UniProt Q15418)
RPS6KA1 N-terminal kinase domain: Ribosomal protein S6 kinase alpha-1, N-terminal kinase domain (RPS6KA1, Homo sapiens, UniProt Q15418)

| SMILES | target | assay | system | setting | quantity | result |
| --- | --- | --- | --- | --- | --- | --- |
| O=C1NC(c2ccccn2)Sc2ccccc21 (centres unmarked) | RPS6KA1 C-terminal kinase domain | cell-free assay, competition with immobilised ligand |  | 1 µM | remaining binding | 100% |
| CC(C)(O)[C@H]1CC[C@H](Nc2ccc3ncc(-c4cccc(C(F)(F)F)c4)n3n2)CC1 | RPS6KA1 | enzyme activity, inhibitor |  | 1 µM | remaining activity | 72% |
| Nc1ncnc2occ(-c3ccc(NC(=O)Nc4cc(C(F)(F)F)ccc4F)cc3)c12 | RPS6KA1 N-terminal kinase domain | cell-free assay, inhibitor |  | 20 µM | remaining signal | 2% |
| COc1cc2ncnc(Nc3ccc(Oc4ccccc4)cc3C)c2cc1OC | RPS6KA1 | enzyme activity, inhibitor |  | 1 µM | inhibition | 6% |
| N[C@@H]1CCN(c2nccc(-c3cnn4ncccc34)n2)C1 | RPS6KA1 C-terminal kinase domain | binding, competition with immobilised ligand |  | 1 µM | remaining binding | 100% |
| O=C1NC(=O)c2cc(Nc3ccc(F)cc3)c(Nc3ccc(F)cc3)cc21 | RPS6KA1 | cell-free assay |  | 0.5 µM | remaining signal | 97.7% |
| c1cnn2ncc(-c3ccnc(N4CCC45COC5)n3)c2c1 | RPS6KA1 N-terminal kinase domain | binding, competition with immobilised ligand |  | 1 µM | remaining binding | 90% |
| Cc1ccc(NC(=O)c2ccc(C)c(C(F)(F)F)c2)cc1C#Cc1nn(C2CCC(O)CC2)c2ncnc(N)c12 (centres unmarked) | RPS6KA1 | cell-free assay |  | 10 µM | remaining signal | 11% |
| c1ccc(CNc2nc(N3CCOc4ccccc43)nc3c2CCCC3)cc1 | RPS6KA1 C-terminal kinase domain | target engagement in cells, inhibitor, chemoproteomics |  | 20 mM | inhibition | -6.9% |
| O=C(N[C@H]1CCCCC/C=C\C2C[C@@]2(C(=O)O)NC(=O)[C@@H]2C[C@@H](Oc3ccncc3)CN2C1=O)OC1CCCC1 (some centres unmarked) | RPS6KA1 N-terminal kinase domain | binding, competition with immobilised ligand |  | 1 µM | remaining binding | 100% |
| CCN(CC)c1ccc(C2=NNC(=O)CC2C)cc1[N+](=O)[O-] (centres unmarked) | RPS6KA1 | enzyme activity, inhibitor |  | 10 µM | remaining activity | 101% |
| CC/C(=N\NC(=O)NCc1cccc(O)c1)c1ccc(O)c(C)c1O | RPS6KA1 | enzyme activity, inhibitor |  | 0.1 µM | inhibition | 72.1% |
| FC(F)c1nc2ccccc2n1-c1nc(N2CCOCC2)nc(N2CCOCC2)n1 | RPS6KA1 | enzyme activity, inhibitor |  | 10 µM | remaining activity | 95% |
| CCCCN(CCCC)C(=O)CN1C[C@H](c2cc(OC)c3c(c2)OCO3)[C@@H](C(=O)O)[C@@H]1CC(C)(C)CCC | RPS6KA1 N-terminal kinase domain | cell-free assay, competition with immobilised ligand |  | 1 µM | remaining binding | 97.7% |
| CC(C)(C)C(=O)c1sc(NC2CCCCC2)nc1N | RPS6KA1 | enzyme activity, inhibitor |  | 10 µM | remaining activity | 89% |
| C[C@H]1CCN(c2nccc(-c3cnn4ncccc34)n2)C1 | RPS6KA1 C-terminal kinase domain | binding, competition with immobilised ligand |  | 1 µM | remaining binding | 30% |
| O=C(Nc1cnc(Oc2ccc(F)cc2)nc1)N1CCc2ncccc2[C@@H]1c1ccc(F)cc1 | RPS6KA1 N-terminal kinase domain | cell-free assay, competition with immobilised ligand |  | 1 µM | remaining binding | 71% |
| COc1cc(Nc2cnc(C#N)c(O[C@H](C)CN(C)C)n2)ncc1-c1cnn(C)c1 | RPS6KA1 | enzyme activity, inhibitor, radiometric |  | 1 µM | remaining activity | 4% |
| CNC(=O)c1cc(Oc2ccc(NC(=O)Nc3ccc(Cl)c(C(F)(F)F)c3)cc2)ccn1 | RPS6KA1 | enzyme activity, inhibitor |  | 10 µM | inhibition | 25% |
| CNCc1ccccc1-c1csc([C@H](C)Nc2nc(C)nc3cc(OC)c(OC)cc23)c1 | RPS6KA1 C-terminal kinase domain | cell-free assay, competition with immobilised ligand |  | 1 µM | remaining binding | 100% |
| C#Cc1cccc(Nc2ncnc3cc(OCCOC)c(OCCOC)cc23)c1 | RPS6KA1 | cell-free assay |  | 0.5 µM | remaining signal | 97.6% |

| SMILES | target | assay | system | setting | quantity | result |
| --- | --- | --- | --- | --- | --- | --- |
| CNc1cccc2cc(C(=O)Nc3ccc(C(=O)O)cc3)c(=O)[nH]c12 | RPS6KA1 | enzyme activity, inhibitor |  | 10 µM | inhibition | 16% |
| CCS(=O)(=O)c1cc2cc(C[C@@](O)(CC(C)(C)c3ccc(F)cc3C(N)=O)C(F)(F)F)[nH]c2cn1 | RPS6KA1 C-terminal kinase domain | cell-free assay, competition with immobilised ligand |  | 1 µM | remaining binding | 0% |
| COc1cccc2c(NCc3ccccc3)nc(-n3c(N)nc4ccccc43)nc12 | RPS6KA1 C-terminal kinase domain | target engagement in cells, inhibitor, chemoproteomics |  | 20 mM | inhibition | 1% |
| COc1cc2ncnc(Nc3ccc(F)c(Cl)c3)c2cc1OCCCN1CCOCC1 | RPS6KA1 | cell-free assay |  | 0.5 µM | remaining signal | 97.3% |
| Cc1ccc(C(=O)Nc2ccc(CN3CCN(C)CC3)c(C(F)(F)F)c2)cc1C#Cc1cnc2cccnn12 | RPS6KA1 | enzyme activity, inhibitor |  | 23.5 nM | remaining activity | 80% |
| Cn1cncc1C1=CN(c2ncnc3[nH]cnc23)CCS1 | RPS6KA1 | enzyme activity, inhibitor, radiometric |  | 2 µM | inhibition | 82% |
| CNc1cc(Oc2cc(C(=O)Nc3cc(N4CCN(C)CC4)cc(C(F)(F)F)c3)ccc2C)ncn1 | RPS6KA1 C-terminal kinase domain | target engagement in cells, inhibitor, chemoproteomics | Huh-7 | 1 µM | inhibition | -27.6% |
| COc1cc(/C=C/C(=O)CC(=O)/C=C/c2ccc(O)c(OC)c2)ccc1O | RPS6KA1 | enzyme activity, inhibitor |  | 1 µM | activity vs control | 53% |
| Nc1nc(NC2CCCCC2)sc1C(=O)c1ccccc1 | RPS6KA1 | enzyme activity, inhibitor |  | 10 µM | remaining activity | 67% |
| CC1CCCN1c1nccc(-c2cnn3ncccc23)n1 (centres unmarked) | RPS6KA1 C-terminal kinase domain | binding, competition with immobilised ligand |  | 1 µM | remaining binding | 77% |
| COc1ccc2c(c1)O[C@@H](c1ccc(OC)c(OC)c1)C[C@H]2NC(=O)C1(c2ccc3c(c2)OC(F)(F)O3)CC1 | RPS6KA1 C-terminal kinase domain | cell-free assay, competition with immobilised ligand |  | 1 µM | remaining binding | 85% |
| CN(C)c1ncc(F)c(-c2cnn3ncccc23)n1 | RPS6KA1 C-terminal kinase domain | binding, competition with immobilised ligand |  | 1 µM | remaining binding | 100% |
| CN(c1ncccc1CNc1nc(Nc2ccc3c(c2)CC(=O)N3)ncc1C(F)(F)F)S(C)(=O)=O | RPS6KA1 | enzyme activity, inhibitor |  | 1 µM | inhibition | 84.8% |
| Cc1ccc(Nc2nccc(N(C)c3ccc4c(C)n(C)nc4c3)n2)cc1S(N)(=O)=O | RPS6KA1 | enzyme activity, inhibitor |  | 0.5 µM | remaining activity | 92.8% |
| COc1cc(Cl)c(C(=O)N[C@@H](CN[C@H]2CC[C@@H](N)CC2)Cc2ccc(C#N)cc2)cc1-c1ccc(CN[C@H](C)c2ccc(C)cc2)o1 | RPS6KA1 | enzyme activity, inhibitor |  | 1 µM | remaining activity | 85% |
| COc1cc2c(Nc3ccc(Br)cc3F)ncnc2cc1OCC1CCN(C)CC1 | RPS6KA1 | cell-free assay |  | 0.5 µM | remaining signal | 102% |
| O=C(Nc1cnn(-c2csc(C(=O)NC3COC3)c2)c1)Nc1ccccc1Cl | RPS6KA1 | enzyme activity, inhibitor |  | 5 µM | remaining activity | 92.4% |
| CC(C)(O)c1cncc(-c2nc3ccc(F)cc3n2C2CC2)c1 | RPS6KA1 C-terminal kinase domain | cell-free assay, competition with immobilised ligand |  | 1 µM | remaining binding | 100% |
| CC(C)(C)c1nc2c(s1)c1nc(N)ncc1c1ccc(NS(=O)(=O)c3c(F)cccc3F)c(F)c12 | RPS6KA1 | enzyme activity, inhibitor, radiometric |  | 1 µM | remaining activity | 107% |
| N#CCCc1ccc2c(c1)-c1[nH]c3ccc([N+](=O)[O-])cc3c1CC(=O)N2 | RPS6KA1 | cell-free assay |  | 0.5 µM | remaining signal | 59.9% |
